Source: ChEMBL document CHEMBL4270511, “Rational design and screening of peptide-based inhibitors of heat shock factor 1 (HSF1)” (Bioorg Med Chem, 2018)
Values belong to the substance of their own block, whether it stands above or below them. Active and inactive are the calls of the source. No cut-off for these calls is given here.

Legend:
[1] = biological target: T1, Heat shock factor protein 1 (Homo sapiens) (UniProt Q00613); test: Inhibition of recombinant human HSF1 expressed in Escherichia coli BL21 (DE3) assessed as reduction in HSF1 trimer-5-fluorescein labeled HSE interaction at 400 uM preincubated for 1 hr followed by DNA tracer addition and measured after 15 mins by competitive fluorescence polarization assay
T1 sequence (whole entry): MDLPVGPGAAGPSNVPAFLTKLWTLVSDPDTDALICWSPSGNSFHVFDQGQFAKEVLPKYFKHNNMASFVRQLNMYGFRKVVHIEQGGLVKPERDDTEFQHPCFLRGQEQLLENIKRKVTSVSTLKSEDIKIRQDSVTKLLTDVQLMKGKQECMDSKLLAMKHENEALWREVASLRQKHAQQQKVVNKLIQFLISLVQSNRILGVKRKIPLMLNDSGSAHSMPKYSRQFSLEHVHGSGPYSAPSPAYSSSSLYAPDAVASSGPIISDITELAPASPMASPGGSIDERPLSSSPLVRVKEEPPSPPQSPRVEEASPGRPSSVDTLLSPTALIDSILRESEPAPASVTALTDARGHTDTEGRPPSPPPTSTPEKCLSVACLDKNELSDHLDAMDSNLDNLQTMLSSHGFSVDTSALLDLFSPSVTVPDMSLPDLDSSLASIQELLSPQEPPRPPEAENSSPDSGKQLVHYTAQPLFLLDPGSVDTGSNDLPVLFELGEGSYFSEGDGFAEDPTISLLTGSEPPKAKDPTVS
Method in brief: (§1)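 His-HSF1 trimer, expressed in BL21 E. coli and isolated by SEC, was shaken with peptide in DMSO for 1 h at room temperature. 5-fluorescein HSE tracer was then added to give final 250 nM trimer, 15 nM tracer and 5% DMSO, followed by 15 min shaking. FP read at 485/530 nm. Single-point final peptide level 400 μM, scored as % inhibition relative to DMSO and tracer-only signals. Dose-response used serial dilutions from 800 μM, with nonlinear-regression IC₅₀ fitting. Duplicates.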

DNA = test: Binding affinity to 5-fluorescein labeled HSE DNA (unknown origin) after 15 mins to 24 hrs by fluorescence polarization method; format: nucleic-acid assay
Method in brief: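 Tracer-binding control: peptides serially diluted from 400 μM, incubated with 15 nM 5-fluorescein HSE tracer alone (no protein) for 15 min, 1 h, 3 h and 24 h. Read by FP at excitation 485 nm and emission 530 nm, with 15-min mP values plotted. Buffer was 25 mM HEPES, 75 mM NaCl, pH 7.5, 10 mM MgCl₂, 0.01% Triton-X. Triplicates.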

[2] = biological target: T1, Heat shock factor protein 1 (Homo sapiens); test: Disruption of full length human HSF1 trimer structure at 20 uM after 30 mins by size-exclusion chromatographic method
Method in brief: (§2)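 SEC-purified full-length human HSF1 trimer (2 μM) incubated with 20 μM peptide (10-fold molar excess) or DMSO (2% v/v) at 4 °C for 30 min. Samples then run on Sephacryl S-400 SEC, and collected fractions analysed by immunoblot to follow oligomeric state.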

[3] = biological target: T1, Heat shock factor protein 1 (Homo sapiens); test: (§3) Inhibition of recombinant human HSF1 expressed in Escherichia coli BL21 (DE3) assessed as reduction in HSF1 trimer-5-fluorescein labeled HSE interaction preincubated for 1 hr followed by DNA tracer addition and measured after 15 mins by competitive fluorescence polarization assay; method in brief: as §1
[4] = biological target: T2, Heat shock factor protein 1 (Homo sapiens, UniProt Q00613); test: as §3; method in brief: as §1
T2 sequence (Q00613 whole entry): T1 sequence (whole entry)

[5] = biological target: T1, Heat shock factor protein 1 (Homo sapiens); test: (§4) Inhibition of recombinant human HSF1 expressed in Escherichia coli BL21 (DE3) assessed as reduction in HSF1 trimer-5-fluorescein labeled HSE interaction preincubated of protein with DNA tracer up to 24 hrs followed by compound addition and measured after 15 mins by fluorescence polarization assay; details: in the assay text read “measured after 1 hr” for “measured after 15 mins”
Method in brief: (§5)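 Peptide added to a pre-formed complex of HSF1 trimer (250 nM) and 5-fluorescein HSE tracer (15 nM), then co-incubated a further 1 h before FP reading at 485/530 nm. Buffer was 25 mM HEPES, 75 mM NaCl, pH 7.5, 10 mM MgCl₂, 0.01% Triton-X. IC₅₀ from nonlinear regression; duplicate experiments.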

[6] = biological target: T2, Heat shock factor protein 1; test: as §4; details: in the assay text read “measured after 1 hr” for “measured after 15 mins”; method in brief: as §5
[7] = biological target: T1, Heat shock factor protein 1 (Homo sapiens); test: Disruption of full length human HSF1 trimer structure at 20 uM after 30 mins by SDS-PAGE analysis
[8] = biological target: T1, Heat shock factor protein 1 (Homo sapiens); test: Disruption of full length human HSF1 trimer structure at 20 uM after 30 mins by Western blot analysis; method in brief: as §2

Substance: Ac-LAMKHENEALWREVASLRQKHAQQQKVVNKL-NH2
Activity (DNA): Active

Substance: Ac-DKNELSDHLDAMDSNL-NH2
Activity [2]: inactive
inhibition [3]: Dose-dependent effect
IC50 [4]: 13 µM
inhibition [5]: Dose-dependent effect
IC50 [6]: 14 µM
inhibition [1]: 91%
Activity [7]: inactive
Activity [8]: inactive

Substance: Ac-LAMKHENEAL-NH2
inhibition [1]: 8.2%

Substance: Ac-DAMDSNL-NH2
inhibition [1]: 21%

Substance: Ac-WREVASL-NH2
inhibition [1]: 27%

Continued, values first:

inhibition [1]: > 100%
Substance: Ac-IKIRQDSVTKLLTDVQLMKGKQECMDSK-NH2

inhibition [1]: 0.4%
Substance: Ac-DKNELSDHL-NH2

inhibition [1]: 8.1%
Substance: Ac-DVQLMKGKQECMDSKLLAMKHENEALWREV-NH2

inhibition [1]: 22%
Substance: Ac-RQKHAQQQKVVNKL-NH2

inhibition [3]: Dose-dependent effect
IC50 [4]: 150 µM
inhibition [1]: 64%
Substance: Ac-HLDAMDSNLDNLQTMLSSHGFSVDTSALLD-NH2
